Assay results collected from several papers.
Compare with care: the assays were run in different laboratories.
CDK9: Cyclin-dependent kinase 9 (CDK9, Homo sapiens, UniProt P50750)

Compound | target | test | system | setting | measurement | result
C1=C/COCc2cc(ccc2OCCN2CCCC2)Nc2nccc(n2)-c2cccc(c2)COC/1 | CDK9 | binding | – | 0.1 µM | remaining binding | 64%
COc1ccc2oc(-c3ccc4nc(N)oc4c3)c/c(=N\c3ccccc3NC(=O)CCN)c2c1 | Cyclin-dependent kinase 9, with cyclin T1 (CDK9, Homo sapiens, UniProt P50750) | binding | – | 1 µM | remaining binding | 93%
C[C@H]1CC[C@H](n2c3cnccc3c3cnc(Nc4ccc5c(n4)CCN(C(=O)CO)C5)nc32)CC1 | CDK9 | cell-free assay | – | 1 µM | remaining signal | 60%
CC#CC(=O)N1CCC[C@H]1c1nc(-c2ccc(C(=O)Nc3ccccn3)cc2)c2c(N)nccn12 | CDK9 | enzyme activity, inhibitor | – | 1 µM | inhibition | 0%
CC(C)(C)c1cnc(CSc2cnc(NC(=O)C3CCN(C(=O)COCCOCCN4Cc5cc6c(cc5C4)C(=O)N(C4CCC(=O)NC4=O)C6=O)CC3)s2)o1 (stereo not drawn) | CDK9 | protein level, degrader, western blot | TC-71 | 25 nM | inhibition | 80.7%
CO[C@@H]1[C@H](N(C)C(=O)c2ccccc2)C[C@H]2O[C@]1(C)n1c3ccccc3c3c4c(c5c6ccccc6n2c5c31)C(=O)NC4 | CDK9 | enzyme activity, inhibitor | – | 1 µM | inhibition | 3%
CC(C)(C)c1cnc(CSc2cnc(NC(=O)C3CCN(C(=O)CCCCCCCN4Cc5cc6c(cc5C4)C(=O)N(C4CCC(=O)NC4=O)C6=O)CC3)s2)o1 (stereo not drawn) | CDK9 | protein level, degrader, western blot | TC-71 | 25 nM | inhibition | 94.4%
C[C@]1(O)CCCN(c2nc(Nc3ccc(S(=O)(=O)N[C@H]4CC[C@H](CN5CCN(c6ccc(C7CCC(=O)NC7=O)cc6F)CC5)CC4)cc3F)ncc2C(F)(F)F)C1 (stereo partly drawn) | CDK9 | binding, competition with immobilised ligand | – | 1 µM | remaining binding | 95%
CC(C)(C)c1cnc(CSc2cnc(NC(=O)C3CCN(C(=O)CCCCN4Cc5cc6c(cc5C4)C(=O)N(C4CCC(=O)NC4=O)C6=O)CC3)s2)o1 (stereo not drawn) | CDK9 | protein level, degrader, western blot | TC-71 | 25 nM | inhibition | 80.1%
CNS(=O)(=O)c1ccc(Nc2ncc(C(F)(F)F)c(N3CCC[C@](C)(O)C3)n2)c(C)c1 | CDK9 | binding, competition with immobilised ligand | – | 1 µM | remaining binding | 98%
CN1CCN(C(=O)c2ccc(NC(=O)Nc3ccc(N(C)c4ccnc(Nc5ccc(CS(C)(=O)=O)cc5)n4)cc3)cc2)CC1 | CDK9 | binding | – | 1 µM | remaining binding | 69%
CC(C)(C)c1cnc(CSc2cnc(NC(=O)C3CCN(C(=O)CCCCCCCCCCCN4Cc5cc6c(cc5C4)C(=O)N(C4CCC(=O)NC4=O)C6=O)CC3)s2)o1 (stereo not drawn) | CDK9 | protein level, degrader, western blot | TC-71 | 25 nM | inhibition | 78%
